Compound activity deposited in PubChem by several laboratories.
The list is not random: actives were taken first. Their share in the collection is about 2.1%.
Pf gametocyte: inhibitors of late stage P. falciparum gametocyte viability | P. falciparum stage V gametocytes, ATP luminescence, 24 h | inhibition, % at 10.9 µM | 150,000 tested, 0.065% active;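 active means inhibition above the mean plus 3 SD of compounds within the control limits, set per campaign, cut at about 38% in these data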;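 further: 0% = DMSO wells and 100% = medium only without gametocytes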
m-calpain inh: inhibitors of pig calpain II. AID 1236. purified calpain II, fluorogenic peptide substrate, 30 min. inhibition, % at 16 µM. 220,000 tested, 0.37% active;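 active means inhibition above about 50%, limit read from the data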
TNF death inh: blocks TNF-alpha induced death of Jurkat FADD-/- cells. Jurkat FADD-/- TNF necroptosis rescue, ATP luminescence, 24 h; 0 = TNF only, 100 = no-TNF cells. 220,000 tested, 0.068% active. activation (protection from cell death), % at 10 µM;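 active means activation, meaning protection from cell death, of at least 50% relative to plate controls; inactive means activation below 50%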;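 further: necroptosis triggered by 40 ng/mL TNF-alpha added together with compound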
zVAD death inh: blocks zVAD induced death of L929 cells; L929 zVAD necroptosis rescue, ATP luminescence, 24 h; with zVAD 60 µM; viability rescue, % at 10 µM; 220,000 tested, 0.38% active; AID 1377;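 active means activation, scaled between plate controls, above about 75%, limit read from the data; inactive means activation under that limit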;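 further: 0% = zVAD with DMSO and 100% = DMSO alone without zVAD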
RBBP9 inh: blocks human serine hydrolase RBBP9; O75884; recombinant RBBP9, FP-Rh probe fluorescence polarization; inhibition, % at 7.94 µM; 220,000 tested, 0.2% active;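 active means inhibition above the campaign mean of all tested compounds plus 3 SD, cut at about 14% in these data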;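 further: plate controls were DMSO wells with RBBP9 for no effect and wells lacking RBBP9 protein for full effect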
Target sequence (O75884 whole entry, looked up): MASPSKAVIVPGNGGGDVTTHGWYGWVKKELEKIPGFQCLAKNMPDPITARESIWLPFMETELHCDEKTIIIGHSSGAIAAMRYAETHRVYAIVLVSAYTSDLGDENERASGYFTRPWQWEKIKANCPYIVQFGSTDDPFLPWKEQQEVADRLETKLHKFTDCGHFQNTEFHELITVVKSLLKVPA
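Measured by – fluorescence polarization · Test system – RBBP9 protein · Input – 2.5 µM RBBP9 dispensing solution, before mixing · Measure – percent inhibition from mP, scaled between DMSO and no-protein wells · Benchmarks – DMSO-treated enzyme wells and wells lacking RBBP9 · Times – preincubation 30 min plus labeling 45 min at 25 °C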
Wee1 degr inh: inhibitors of human Wee1 degradation; HeLa Luc-Wee1K328M stability, luciferase luminescence; 100% = proteasome inhibitor MG132 effect; 220,000 tested, 1.2% active; P30291; reporter increase, % at 5 µM; AID 1321;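 active means activation above the mean of all tested compounds plus 3 SD, set per screening run, cut at about 8.8% in these data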;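 further: cells exposed to compound for 20 h before luminescence read; 0% = DMSO alone and 100% = MG132 at 30 µM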
zVAD necrop conf: confirmed blocker of zVAD induced death in L929 cells | shares compounds with zVAD death inh | L929 zVAD-induced necroptosis rescue, ATP luminescence, 24 h | activation (protection from necroptosis), % at 10 µM | 760 tested, 16% active | AID 463117;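 active means mean protection from necroptosis of at least 50% over duplicate tests; inactive means mean protection below 50%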;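 further: 0% = cells with zVAD alone and 100% = vehicle cells without zVAD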
An asterisk follows results filed as active; i = inactive; x = not tested or not shown.

SMILES	Pf gametocyte	m-calpain inh	TNF death inh	zVAD death inh	RBBP9 inh	Wee1 degr inh	zVAD necrop conf
COc1cc(NC(=O)c2cccs2)ccc1NC(=O)c1cc2ccccc2o1	-11	-300	1	78*	-6	-2	1
Oc1ccccc1N=Cc1sc2ccccc2c1Cl	-6	2	5	86*	-2	0	3
Cc1nc2cc(NC(=O)Nc3ccc(Br)cc3)ccc2o1	4	-13	1	80*	-3	3	1
Cc1ccccc1C(=O)NC(=S)Nc1ccc2[nH]c(=O)[nH]c2c1	3	-21	0	76*	-11	-5	3
O=C1CCCS(=O)(=O)c2ccccc21	7	-12	0	0	-4	0	x
NC(CCC(=O)O)C12CC3CC(CC(C3)C1)C2 (stereo not drawn)	7	8	-1	0	-5	2	x
COC(=O)c1ccc(NC(=O)Nc2ccc(OC)cc2)cc1	-25	42	5	83*	5	-1	2
COc1ccc(NC(=O)Nc2ccccn2)cc1OC	-10	0	8	76*	0	0	35
COc1cccc(CSc2nc3cc4c(cc3cc2C)OCCO4)c1	x	18	1	-1	-6	1	x
CC(=O)N(C)c1ccc(NC(=O)Nc2ccc(C)c(C)c2)cc1	-14	-25	-2	77*	-5	6	39
COc1ccc2c(c1)CCN1C2CCN2C(=O)CCC21 (stereo not drawn)	x	14	2	0	-11	0	x
CN1CCN(CCNC(=O)c2cc3c(=O)n(C)c4ccccc4c3n2C)CC1	x	-34	4	78*	4	0	28
Cc1[nH]nc2c1C(c1cn[nH]c1-c1ccc(F)cc1)C(C#N)=C(N)O2 (stereo not drawn)	-28	5	-2	2	-7	-1	x
Cc1cc(N/C=C\c2nnnn2-c2ccccc2)no1	x	4	0	0	-5	-1	x
Oc1c(Br)cc(C2N=C(c3ccccc3)NO2)cc1Br (stereo not drawn)	-2	-14	0	80*	-6	1	4
CCC(C)C(=O)Nc1nc2ccc(S(C)(=O)=O)cc2s1 (stereo not drawn)	-6	-13	-4	73	-2	8	x
O=C(NCCCN1CCCCC1)c1ccc2c(=O)n(CCc3ccccc3)c(=O)[nH]c2c1	x	-65	-3	80*	-3	-1	2
Cc1nnc(NC(=O)c2ccco2)s1	x	-5	3	1	-1	-1	x
COc1ccc(C2/C=C\CN(C(=O)c3ccccc3)[C@H](Cc3ccccc3)C(=O)N2Cc2ccc(F)cc2)cc1 (stereo partly drawn)	10	-34	-1	-1	x	x	x
Oc1ccccc1N=Cc1c(O)ccc2oc3c(c12)CCCC3	-3	3	-22	75*	-8	-3	2
COc1ccc(S(=O)(=O)N2CCC3(CC2)OCCO3)cc1	x	2	0	2	-5	3	x
COc1ccc(/C=N/Nc2nc3ccccc3s2)cc1O	-1	6	59*	79*	1	7	76*
CN1/C(=C/C2CC(=O)N(c3cccc4ccccc34)C2=O)C(C)(C)c2ccccc21 (stereo not drawn)	x	-74	1	1	0	3	x
COc1ccc(-c2cc(C(=O)Nc3ccccc3SC)no2)cc1	-37	-1	1	1	-9	-2	x
Cc1cnc(NC(=O)c2ccc(OCC3CCCO3)cc2)s1 (stereo not drawn)	-1	9	38	75*	-4	-4	75*
SMILES	Pf gametocyte	m-calpain inh	TNF death inh	zVAD death inh	RBBP9 inh	Wee1 degr inh	zVAD necrop conf
COC(=O)c1ccc(NC(=O)CSC2=NCCN2)cc1	-1	-15	-8	92*	-6	-2	12
CCN1CCN(CCC(=O)Nc2cccc(C)c2)CC1	5	x	x	x	x	x	x
COc1ccc(N=Cc2c(O)[nH]c3ccccc23)cc1	-1	8	-2	77*	-1	0	76*
CCCCN(C)CCCNC(=O)/C=C1\Sc2ccccc2NC1=O	8	-28	5	75*	2	1	24
O=[N+]([O-])c1cc(-c2nnc(Nc3ccccc3)c3ccccc23)ccc1N1CCOCC1	-2	4	1	98*	-5	-1	36
O=C(COC(=O)c1ccc(-c2nnc(-c3ccccc3)o2)cc1)c1ccccc1	x	-3	0	78*	-1	2	0
CCOC(=O)COc1ccc(S(=O)(=O)N2CCc3ccccc3C2)cc1	x	20	1	-1	0	-1	x
N#Cc1nc(Cc2cccc3ccccc23)oc1N1CCCCC1	x	17	-3	0	0	0	x
CC(=O)Oc1c(C)cc(Cl)cc1C(=O)Nc1ccc([N+](=O)[O-])cc1Cl	19	-15	-2	2	3	4	x
Cc1cc(O)c(C(=O)Cc2csc(C)n2)c(O)c1	-9	12	2	2	-8	2	x
CCC(C)NC(=O)Nc1ccc(C)cc1C (stereo not drawn)	-22	29	-1	0	0	-3	x
Cc1csc(N/N=C\c2cccnc2)n1	-21	-16	10	88*	7	0	8
O=C(CSc1nnc2n1CCCN2C(=S)Nc1ccc(Cl)cc1)c1ccccc1	3	13	96*	93*	-6	0	3
CC(=O)Nc1cc(-c2ccc(F)cc2)[nH]n1	-13	-2	-1	76*	0	2	31
CC(OC(=O)CCc1nc2ccccc2[nH]c1=O)C(=O)c1ccccc1 (stereo not drawn)	15	-67	-1	0	-13	3	x
CCCC(=O)Nc1nc2ccc3nc(C)sc3c2s1	x	-21	5	91*	-4	8	0
N#Cc1cccc(NCC(=O)Nc2ccc3c(c2)OCCO3)c1	-14	-12	2	77*	-1	9	2
CC(c1ccco1)N(C(=O)C12CC3(C)CC(C)(CC(C)(C3)C1)C2)c1ccccn1 (stereo not drawn)	x	1	-3	-1	4	-1	x
Cc1ccc(Cn2c(SC3CCOC3=O)nc3ccccc3c2=O)cc1 (stereo not drawn)	-7	-1	3	1	-7	4	x
Cc1ccc(-n2nc(C)c(=O)c(-c3ccccc3)c2NC(=O)C(C)C)cc1	12	4	0	0	-8	3	x
Cc1ccccc1C(=O)NNC(=S)NC(=O)COc1ccccc1	x	9	-4	-1	4	-3	x
